Results published in ChEMBL document CHEMBL3232908, “Guanacastane diterpenoids from the plant endophytic fungus Cercospora sp” (J Nat Prod, 2014).
Activity calls are given as the source filed them. The calls are words filed in the database; no cut-off is given here.

Assays:
[1] = system: A549; assay: Cytotoxicity against human A549 cells at 50 uM after 48 hrs by MTS assay; format: functional, cell-based
Method in brief: (§1)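 Cells seeded at 2−5 × 10^3 per well by growth rate and allowed to attach overnight. Medium then replaced with medium holding test compound or 0.1% DMSO, made by serial dilution of 100 mM DMSO stocks. Incubated 48 h at 37 °C in humidified 5% CO2. MTS added, 90 min at 37 °C in the dark, absorbance read at 490 nm. Run in triplicate.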

[2] = system: MCF7; assay: Cytotoxicity against human MCF7 cells at 50 uM after 48 hrs by MTS assay; format: functional, cell-based; method in brief: as §1
[3] = system: T-24; assay: Cytotoxicity against human T24 cells at 50 uM after 48 hrs by MTS assay; format: functional, cell-based; method in brief: as §1
[4] = system: HeLa; assay: Cytotoxicity against human HeLa cells at 50 uM after 48 hrs by MTS assay; format: functional, cell-based; method in brief: as §1
[5] = system: HCT-116; assay: Cytotoxicity against human HCT116 cells at 50 uM after 48 hrs by MTS assay; format: functional, cell-based; method in brief: as §1
[6] = system: HCT-116; assay: Induction of autophagy in human HCT116 cells transfected with plasmid expressing GFP-LC3 at 10 uM by DAPI staining based fluorescence microscopy; format: functional, cell-based
Method in brief: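 HCT116 cells transfected with a GFP-LC3 plasmid. Transfection was 12 h by the legend and 24 h by the methods. Cells then incubated at 37 °C in RPMI-1640 with test compound or 1/1000 DMSO, fixed and stained with DAPI. GFP-LC3 puncta imaged by confocal fluorescence microscopy.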

[7] = Cytotoxicity against human T24 cells after 48 hrs by MTS assay; format: functional, cell-based; conditions: T-24, 48 h; method in brief: as §1
[8] = system: HCT-116; assay: Induction of autophagy in human HCT116 cells assessed as increase in ratio of LC3-II to actin expression at 10 uM after 2 hrs by Western blot analysis relative to control; format: functional
Method in brief: (§2)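 HCT116 colon carcinoma cells were grown in RPMI-1640 with fetal bovine serum and antibiotics, split overnight to 50% confluence, then dosed. Cells were lysed in 50 mM Tris-HCl pH 7.4, 2 mM EDTA, 2 mM EGTA, 1 mM DTT, 1% Triton X-100 and protease inhibitors. SDS-PAGE and PVDF blot used polyclonal anti-LC3, anti-actin and ECL. LC3-II/actin was measured by densitometry, representative of three experiments.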

[9] = system: HCT-116; assay: Induction of autophagy in human HCT116 cells assessed as increase in ratio of LC3-II to actin expression at 2.5 uM after 2 hrs by Western blot analysis relative to control; format: functional; method in brief: as §2
[10] = system: HCT-116; assay: Cytotoxicity against human HCT116 cells after 48 hrs by MTS assay; format: functional, cell-based; conditions: HCT-116, 48 h; method in brief: as §1
[11] = system: HCT-116; assay: Induction of autophagy in human HCT116 cells assessed as accrual of membrane vacuoles and autophagosome-like structure with double-membrane sturctures formation at 10 uM after 2 hrs by electron microscopy; format: functional, cell-based
Method in brief: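 HCT116 cells in RPMI-1640 treated 2 h. Cells washed three times with PBS, trypsinized and pelleted. Pellets fixed overnight in 4% paraformaldehyde at 4 °C, postfixed 1 h at room temperature in 1% OsO4 in cacodylate buffer, dehydrated stepwise in ethanol, rinsed in propylene oxide and embedded in Spurr resin. Thin sections examined by transmission electron microscopy.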

[12] = system: HCT-116; assay: Induction of autophagy in human HCT116 cells assessed as increase in ratio of LC3-II to actin expression at 5 uM after 2 hrs by Western blot analysis relative to control; format: functional; method in brief: as §2
[13] = system: MCF7; assay: Cytotoxicity against human MCF7 cells after 48 hrs by MTS assay; format: functional, cell-based; conditions: MCF7, 48 h; method in brief: as §1
[14] = system: A549; assay: Cytotoxicity against human A549 cells after 48 hrs by MTS assay; format: functional, cell-based; conditions: A549, 48 h; method in brief: as §1
[15] = system: HeLa; assay: Cytotoxicity against human HeLa cells after 48 hrs by MTS assay; format: functional, cell-based; method in brief: as §1

Compound	Activity [1]	Activity [2]	Activity [3]	Activity [4]	Activity [5]	Activity [6]	IC50 [7] [µM]	Ratio [8]	Ratio [9]	IC50 [10] [µM]	Activity [11]	Ratio [12]	IC50 [13] [µM]	IC50 [14] [µM]	IC50 [15] [µM]
C[C@H](CO)[C@H]1CC(=O)[C@@H]2[C@H]3OCC4=C3[C@@](C)(CCC4=O)CC[C@]12C	inactive	inactive	inactive	inactive	inactive										
CC1=C2C=C3C(=O)C(O)=C([C@H](C)CO)[C@@]3(C)CC[C@]2(C)C[C@@H](O)C1=O	inactive	inactive	inactive	inactive	inactive										
CC(C)[C@H]1CC(=O)C2=CC3=C(CO)C(=O)C(O)=C[C@@]3(C)CC[C@@]21C	inactive	inactive	inactive	inactive	inactive										
CC(C)C1=C(O)C(=O)C2=CC3=C(CCC4=C5C=C6C(=O)C(O)=C(C(C)C)[C@@]6(C)CC[C@]5(C)C[C@@H](O)C4=O)C(=O)[C@H](O)C[C@@]3(C)CC[C@@]21C	inactive	inactive	inactive	inactive	inactive										
CC(C)C1=C(O)C(=O)C2=CC3=C(CO)C(=O)[C@H](O)C[C@@]3(C)CC[C@@]21C	inactive	inactive	inactive	inactive	inactive										
CC(C)C1=C(O)C(=O)C2=CC3=C(CCC4=C5CC6=C(O)C(=O)[C@H](C(C)C)[C@@]6(C)CC[C@]5(C)C[C@@H](O)C4=O)C(=O)[C@H](O)C[C@@]3(C)CC[C@@]21C						Active	8.16	1.4	1.2	21.3	Active	1.3	46.1	29.7	19.3
